Source: ChEMBL document CHEMBL1944511, “Bakuchiol derivatives as novel and potent cytotoxic agents: a report” (Eur J Med Chem, 2012)
The source made the active and inactive calls. No cut-off for these calls is given here.

Columns and labels:
HCT-15 [1] = assay: Growth inhibition of human HCT15 cells at 5 uM after 48 hrs by sulpharhodamine B assay; assay type: functional; settings: HCT-15, 48 h, read-out: GI
Method in brief: (§1)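 This is the SRB protein-stain assay on adherent cells in RPMI-1640/MEM with 10% FCS. Each compound in DMSO (vehicle <0.2%) was applied at a single fixed concentration for 48 h. Cells were fixed with TCA and stained with SRB, and the dye was solubilised in Tris and read at 570/620 nm. Percent growth inhibition is relative to vehicle-treated controls, reported as mean ± SD of three experiments run in triplicate.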

HEp-2 = assay: Growth inhibition of human Hep2 cells at 30 uM after 48 hrs by sulpharhodamine B assay; assay type: functional; settings: HEp-2, 48 h, read-out: GI; method in brief: as §1
HeLa [2] = assay: Growth inhibition of human HeLa cells at 30 uM after 48 hrs by sulpharhodamine B assay; assay type: functional; settings: read-out: GI; method in brief: as §1
DU-145 [3] = assay: Growth inhibition of human DU145 cells at 5 uM after 48 hrs by sulpharhodamine B assay; assay type: functional; settings: DU-145, 48 h, read-out: GI; method in brief: as §1
THP-1 [4] = assay: Growth inhibition of human THP1 cells at 20 uM after 48 hrs by sulpharhodamine B assay; assay type: functional; settings: THP-1, 48 h, read-out: GI
Method in brief: (§2)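 Cells grown in RPMI-1640/MEM with 10% FCS, penicillin/streptomycin, 37 °C, 5% CO2. Seeded in 96-well plates, allowed to adhere overnight, then exposed 48 h to analogs in DMSO (vehicle <0.2% in controls). TCA-fixed, stained with 0.4% SRB in 1% acetic acid, dye solubilized in 10 mM Tris base, OD 570 nm (ref 620 nm). Mean ± SD of three experiments run in triplicate.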

HL-60 [5] = assay: Induction of apoptosis in human HL60 cells assessed as increase in […] sub-G0 fraction at 30 uM by propidium iodide staining-based flow cytometric analysis (reference value: 6%); assay type: functional
PC-3 [6] = assay: Growth inhibition of human PC3 cells at 50 uM after 48 hrs by sulpharhodamine B assay; assay type: functional; settings: PC-3, 48 h, read-out: GI; method in brief: as §2
MCF7 [7] = assay: Growth inhibition of human MCF7 cells at 5 uM after 48 hrs by sulpharhodamine B assay; assay type: functional; settings: MCF7, 48 h, read-out: GI; method in brief: as §1
MCF7 [8] = assay: Growth inhibition of human MCF7 cells at 50 uM after 48 hrs by sulpharhodamine B assay; assay type: functional; settings: MCF7, 48 h, read-out: GI; method in brief: as §1
A549 = assay: Growth inhibition of human A549 cells at 10 uM after 48 hrs by sulpharhodamine B assay; assay type: functional; settings: A549, 48 h, read-out: GI; method in brief: as §1
DU-145 [9] = assay: Cytotoxicity against human DU145 cells after 48 hrs by sulpharhodamine B assay; assay type: functional, cell-based; settings: DU-145, 48 h
Method in brief: (§3)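 Cells were grown in RPMI-1640/MEM with 10% FCS and penicillin/streptomycin at 37 °C under 5% CO2, then seeded and left to adhere overnight. Analogs in DMSO (vehicle <0.2%) were added at several concentrations for 48 h. Cells were fixed with cold 50% TCA, stained with 0.4% SRB in 1% acetic acid, solubilised in 10 mM Tris, and read at OD 570/620 nm. IC50 came from non-linear regression.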

HL-60 [10] = assay: Induction of apoptosis in human HL60 cells assessed as loss of mitochondrial membrane potential at 5 uM after 24 hrs by rodamine-123 staining-based flow cytometric analysis (reference value: 6%); assay type: functional
THP-1 [11] = assay: Cytotoxicity against human THP1 cells after 48 hrs by sulpharhodamine B assay; assay type: functional, cell-based; settings: THP-1, 48 h; method in brief: as §3
THP-1 [12] = assay: Growth inhibition of human THP1 cells at 50 uM after 48 hrs by sulpharhodamine B assay; assay type: functional; settings: THP-1, 48 h, read-out: GI; method in brief: as §2
HL-60 [13] = assay: Cytotoxicity against human HL60 cells by MTT assay; assay type: functional, cell-based; settings: TDE = time-dependent effect
Method in brief: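 Exponentially growing HL-60 cells (1.5×10^4 per well) in 96-well plates were exposed to a range of compound concentrations in DMSO, with vehicle-only controls. MTT (2.5 mg/mL stock) was added for 3–4 h at 37 °C, and formazan was dissolved in DMSO and read at OD 570/620 nm. […] Data are mean ± SD of n = 6 wells from two experiments.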

HL-60 [14] = assay: Induction of apoptosis in human HL60 cells assessed as DNA fragmentation at 20 uM after 24 hrs by agarose gel electrophoresis; assay type: functional, cell-based
Method in brief: (§4)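 HL-60 cells (2×10^6/well/2 mL) treated 24 h in 6-well plates. DNA extracted with phenol:chloroform:isoamyl alcohol, ethanol-precipitated, run on 1% agarose at 80 V for 1.5 h in TAE.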

THP-1 [15] = assay: Growth inhibition of human THP1 cells at 5 uM after 48 hrs by sulpharhodamine B assay; assay type: functional; settings: THP-1, 48 h, read-out: GI; method in brief: as §2
HL-60 [16] = assay: Induction of apoptosis in human HL60 cells assessed as loss of mitochondrial membrane potential at 1 uM after 24 hrs by rodamine-123 staining-based flow cytometric analysis (reference value: 6%); assay type: functional
HL-60 [17] = assay: Induction of apoptosis in human HL60 cells assessed as DNA fragmentation at 40 uM after 24 hrs by agarose gel electrophoresis; assay type: functional, cell-based; method in brief: as §4
MCF7 [18] = assay: Growth inhibition of human MCF7 cells at 20 uM after 48 hrs by sulpharhodamine B assay; assay type: functional; settings: MCF7, 48 h, read-out: GI; method in brief: as §1
PC-3 [19] = assay: Growth inhibition of human PC3 cells at 30 uM after 48 hrs by sulpharhodamine B assay; assay type: functional; settings: PC-3, 48 h, read-out: GI; method in brief: as §2
HCT-15 [20] = assay: Growth inhibition of human HCT15 cells at 10 uM after 48 hrs by sulpharhodamine B assay; assay type: functional; settings: HCT-15, 48 h, read-out: GI; method in brief: as §1
HeLa [21] = assay: Growth inhibition of human HeLa cells at 50 uM after 48 hrs by sulpharhodamine B assay; assay type: functional; settings: read-out: GI; method in brief: as §1
HL-60 [22] = assay: Induction of apoptosis in human HL60 cells assessed as increase in […] sub-G0 fraction at 20 uM by propidium iodide staining-based flow cytometric analysis (reference value: 6%); assay type: functional
PC-3 [23] = assay: Growth inhibition of human PC3 cells at 20 uM after 48 hrs by sulpharhodamine B assay; assay type: functional; settings: PC-3, 48 h, read-out: GI; method in brief: as §1
PC-3 [24] = assay: Cytotoxicity against human PC3 cells after 48 hrs by sulpharhodamine B assay; assay type: functional, cell-based; settings: PC-3, 48 h; method in brief: as §3
DU-145 [25] = assay: Growth inhibition of human DU145 cells at 20 uM after 48 hrs by sulpharhodamine B assay; assay type: functional; settings: DU-145, 48 h, read-out: GI; method in brief: as §1
HL-60 [26] = assay: Induction of apoptosis in human HL60 cells assessed as increase in […] sub-G0 fraction at 1 uM by propidium iodide staining-based flow cytometric analysis (reference value: 6%); assay type: functional
OVCAR-5 = assay: Growth inhibition of human OVCAR5 cells at 50 uM after 48 hrs by sulpharhodamine B assay; assay type: functional; settings: OVCAR-5, 48 h, read-out: GI; method in brief: as §1
HL-60 [27] = assay: Induction of apoptosis in human HL60 cells assessed as DNA fragmentation after 24 hrs by agarose gel electrophoresis; assay type: functional, cell-based; method in brief: as §4

Compound | inhibition of growth at 5 µM (HCT-15 [1]) | inhibition of growth at 30 µM (HEp-2) | inhibition of growth at 30 µM (HeLa [2]) | inhibition of growth at 5 µM (DU-145 [3]) | inhibition of growth at 20 µM (THP-1 [4]) | Activity (HL-60 [5]) | inhibition of growth at 50 µM (PC-3 [6]) | inhibition of growth at 5 µM (MCF7 [7]) | inhibition of growth at 50 µM (MCF7 [8]) | inhibition of growth at 10 µM (A549) | IC50 (DU-145 [9]) | Activity (HL-60 [10]) | IC50 (THP-1 [11]) | inhibition of growth at 50 µM (THP-1 [12]) | Activity (HL-60 [13]) | inhibition of growth at 5 µM (THP-1 [15]) | Activity (HL-60 [16]) | inhibition of growth at 20 µM (MCF7 [18]) | inhibition of growth at 30 µM (PC-3 [19]) | inhibition of growth at 10 µM (HCT-15 [20]) | further results
CC1C(C(C)(C)O)CCC1(C)/C=C/c1ccc(O)cc1 (configuration not stated) | 29% | 53% | 52% | 32% | 76% | 68% | 86% | 27% | 79% | 40% | 14 µM | 17.9% | 3.5 µM | 93% | tde | 54% | 12.4% | 50% | 62% | 55% | Activity (HL-60 [14]): Active; Activity (HL-60 [17]): Active; inhibition of growth at 50 µM (HeLa [21]): 68%; Activity (HL-60 [22]): 48%; inhibition of growth at 20 µM (PC-3 [23]): 57%; IC50 (PC-3 [24]): 19 µM; inhibition of growth at 20 µM (DU-145 [25]): 54%; Activity (HL-60 [26]): 8%; inhibition of growth at 50 µM (OVCAR-5): 75%
COc1ccc(/C=C/[C@](C)(/C=C/c2ccc(O)cc2)CCC=C(C)C)cc1 | 28% | 45% | 56% | 20% | 78% | 66% | 93% | 24% | 77% | 47% | 11 µM | 20.6% | 4.2 µM | 86% | tde | 53% | 14.4% | 50% | 50% | 50% | Activity (HL-60 [27]): Dose-dependent effect; inhibition of growth at 50 µM (HeLa [21]): 78%; Activity (HL-60 [22]): 54%; inhibition of growth at 20 µM (PC-3 [23]): 58%; IC50 (PC-3 [24]): 15 µM; inhibition of growth at 20 µM (DU-145 [25]): 73%; Activity (HL-60 [26]): 5%; inhibition of growth at 50 µM (OVCAR-5): 67%
